Results from ChEMBL document CHEMBL1128240, “Studies on new acidic azoles as glucose-lowering agents in obese, diabetic db/db mice” (J Med Chem, 1995).
Calls of active or inactive are those of the source. The rule behind the calls is not given here.

How the values were obtained:
Mus musculus [1] = test: Percentage change in plasma glucose concentration of drug treated mice relative to vehicle controls at 100 mg/kg (once daily perorally x 4) in groups of db/db mice; NA = not active; format: functional, organism-based; design: dose 100 mg/kg
Outline: (§1)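 Male C57BL/KsJ db/db mice (2-7 months, 35-60 g), 4 h fasted baseline tail blood on day 1; extremes excluded, randomized into groups (N = 4-6) of equal mean glucose. Dosed po as suspension in 2% Tween 80/saline on afternoons of days 1-3 (fed) and day 4 after 3 h fast. Plasma glucose (Abbott VP analyzer) 2 and 4 h post-dose, mean versus day-1 baseline; ANOVA with one-sided Dunnett's test against vehicle.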

Mus musculus [2] = test: percentage change in plasma glucose concentration of drug treated mice relative to vehicle controls at 20 mg/kg (once daily perorally x 4) in groups of db/db mice compared to vehicle control; format: functional; details: route oral; outline: as §1
[3] = Partition coefficient (logP); format: physicochemical; details: octanol/water
Outline: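 Manual shake-flask octanol/aqueous partition. Buffer was 0.01 M K2HPO4 at pH 7.4. Sample was shaken 1 min, equilibrated 4 h, and phases separated and centrifuged. Each phase was quantified by reverse-phase C18 HPLC (acetonitrile/0.01 M […] pH 3.5, 214 nm). Average of at least two runs.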

[4] = Dissociation constant measured by potentiometric titration (in duplicate) in 1:1 dioxane-water using a Fisher accumet pH meter model 630 and a Perkin-Elmer chart recorder model 56.; format: physicochemical
Outline: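 Apparent pKa from potentiometric titration with 0.1 N NaOH in dioxane–water (1:1). Sample concentration 0.2 mM, solvent 30 mL, 25 °C, titrant flow 0.17 mL/min. Value is the average of two runs. The system was conditioned and checked in duplicate against piperazine, allantoin, barbituric acid and ciglitazone standards.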

Mus musculus [5] = test: percentage change in plasma glucose concentration of drug treated mice relative to vehicle controls at 100 mg/kg (once daily perorally x 4) in groups of db/db mice compared to vehicle control; format: functional; details: route oral; outline: as §1
Mus musculus [6] = test: percentage change in plasma glucose concentration of drug treated mice relative to vehicle controls at 100 mg/kg (once daily perorally x 4) in groups of db/db mice; NA= not active; format: functional, organism-based; design: dose 100 mg/kg; outline: as §1
Mus musculus [7] = test: percentage change in plasma glucose concentration of drug treated mice relative to vehicle controls at 73 mg/kg (once daily perorally x 4) in groups of db/db mice compared to vehicle control; format: functional; details: route oral; outline: as §1
Mus musculus [8] = test: percentage change in plasma glucose concentration of drug treated mice relative to vehicle controls at 27 mg/kg (once daily perorally x 4) in groups of db/db mice; NA = not active; format: functional, organism-based; design: dose 27 mg/kg; outline: as §1
Mus musculus [9] = test: percentage change in plasma glucose concentration of drug treated mice relative to vehicle controls at 5 mg/kg (once daily perorally x 4) in groups of db/db mice; not active, generally less than -15% change; format: functional, organism-based; design: dose 5 mg/kg; outline: as §1
Mus musculus [10] = test: percentage change in plasma glucose concentration of drug treated mice relative to vehicle controls at 20 mg/kg (once daily perorally x 4) in groups of db/db mice; NA = not active; format: functional, organism-based; design: dose 20 mg/kg; outline: as §1
Mus musculus [11] = test: percentage change in plasma glucose concentration of drug treated mice relative to vehicle controls at 100 mg/kg (once daily perorally x 4) in groups of db/db mice; format: functional; details: route oral; outline: as §1
Mus musculus [12] = test: percentage change in plasma glucose concentration of drug treated mice relative to vehicle controls at 20 mg/kg (once daily perorally x 4) in groups of db/db mice; Not active; format: functional, organism-based; design: dose 20 mg/kg; outline: as §1
Mus musculus [13] = test: percentage change in plasma glucose concentration of drug treated mice relative to vehicle controls at 20 mg/kg (once daily perorally x 4) in groups of db/db mice; format: functional; details: route oral; outline: as §1
Mus musculus [14] = test: percentage change in plasma glucose concentration of drug treated mice relative to vehicle controls at 53 mg/kg (once daily perorally x 4) in groups of db/db mice; NA = not active; format: functional, organism-based; design: dose 53 mg/kg; outline: as §1
Mus musculus [15] = test: percentage change in plasma glucose concentration of drug treated mice relative to vehicle controls at 100 mg/kg (once daily perorally x 4) in groups of db/db mice; Not active; format: functional, organism-based; design: dose 100 mg/kg; outline: as §1
Mus musculus [16] = test: percentage change in plasma glucose concentration of drug treated mice relative to vehicle controls at 5 mg/kg (once daily perorally x 4) in groups of db/db mice; format: functional; details: route oral; outline: as §1
Mus musculus [17] = test: Percentage change in plasma glucose concentration of drug treated mice relative to vehicle controls at 20 mg/kg (once daily perorally x 4) in groups of db/db mice; NA = not active

**Q.** Which Change (Mus musculus [1]) does the source give for Oc1[nH]nc2c1CCc1sccc1-2 here?
**A.** inactive

**Q.** For Oc1[nH]nc(C(F)(F)F)c1Cc1ccc2sccc2c1, which Change (Mus musculus [2]) is on record?
**A.** -29%

**Q.** With CC1(COc2ccc(CC3SC(=O)NC3=O)cc2)CCCCC1 (stereo not given) [CIGLITAZONE] as the compound, how does the logP [3] read?
**A.** 3.61

**Q.** And the pKa [4]?
**A.** 7.8

**Q.** What about the Change (Mus musculus [5]) of the same compound?
**A.** -28%

**Q.** With C[n+]1nn(Cc2ccccc2)c([O-])c1Cc1ccc2ccccc2c1 as the compound, how does the Change (Mus musculus [6]) read?
**A.** inactive

**Q.** Which Change (Mus musculus [6]) does the source give for Oc1[nH]nc(C(F)(F)C(F)(F)C(F)(F)F)c1Cc1ccc2ccccc2c1 here?
**A.** inactive

**Q.** Which Change (Mus musculus [7]) does the source give for Nc1n[nH]c(O)c1Cc1ccc2ccccc2c1 here?
**A.** -27%

**Q.** With Oc1[nH]ncc1Cc1ccc2ccccc2c1 as the compound, how does the Change (Mus musculus [8]) read?
**A.** inactive

**Q.** Which Change (Mus musculus [2]) does the source give for Cc1n[nH]c(O)c1Cc1ccc2c(c1)OCCO2 here?
**A.** -21%

**Q.** Which results are given for Cc1n[nH]c(O)c1Cc1ccc2ccccc2c1?
**A.** Change (Mus musculus [5]): -42%; Change (Mus musculus [2]): -31%

**Q.** Which Change (Mus musculus [2]) does the source give for CCc1n[nH]c(O)c1Cc1ccc2ccccc2c1 here?
**A.** -32%

**Q.** And the Change (Mus musculus [9])?
**A.** Not significant

**Q.** For NNc1n[nH]c(O)c1Cc1ccc2ccccc2c1, which Change (Mus musculus [1]) is on record?
**A.** inactive

**Q.** With Cc1onc(O)c1Cc1ccc2ccccc2c1 as the compound, how does the Change (Mus musculus [5]) read?
**A.** -48%

**Q.** And the Change (Mus musculus [2])?
**A.** -25%

**Q.** With Oc1cc(CSc2nc3ccccc3s2)n[nH]1 as the compound, how does the Change (Mus musculus [1]) read?
**A.** inactive

**Q.** With Oc1[nH]nc(C(F)(F)F)c1Cc1ccc2nccnc2c1 as the compound, how does the Change (Mus musculus [2]) read?
**A.** -27%

**Q.** With O=C(O)C(=O)/C=C(\O)c1ccc2ccccc2c1 as the compound, how does the Change (Mus musculus [5]) read?
**A.** -28%

**Q.** With Oc1cc(Cc2ccc3ccccc3c2)n[nH]1 as the compound, how does the Change (Mus musculus [1]) read?
**A.** inactive

**Q.** With CCc1o[nH]c(=O)c1Cc1ccc2ccccc2c1 as the compound, how does the Change (Mus musculus [10]) read?
**A.** inactive

**Q.** Which Change (Mus musculus [10]) does the source give for Cc1o[nH]c(=O)c1Cc1ccc2ccccc2c1Br here?
**A.** inactive

**Q.** For COCc1n[nH]c(O)c1Cc1ccc2ccccc2c1, which Change (Mus musculus [5]) is on record?
**A.** -39%

**Q.** And the Change (Mus musculus [10])?
**A.** inactive

**Q.** Which Change (Mus musculus [10]) does the source give for Cc1noc(O)c1Cc1ccc2ccccc2c1Br here?
**A.** inactive

**Q.** For Cc1[nH]oc(=O)c1Cc1ccc2ccccc2c1, which Change (Mus musculus [11]) is on record?
**A.** -17%

**Q.** Which Change (Mus musculus [1]) does the source give for Oc1cc(CSc2nc3ccccc3s2)no1 here?
**A.** inactive

**Q.** With c1ccc2cc(Cc3nnn[nH]3)ccc2c1 as the compound, how does the logP ([3]; read-out: logP) read?
**A.** 0.72

**Q.** What about the pKa [4] of the same compound?
**A.** 5.77

**Q.** And the Change (Mus musculus [12])?
**A.** inactive

**Q.** Which Change (Mus musculus [12]) does the source give for O=C1NC(=O)C(Cc2ccc3ccccc3c2)=C1O here?
**A.** inactive

**Q.** With Oc1[nH]nc(C(F)(F)F)c1Cc1ccc2c(c1)CCC(Cc1ccccc1)O2 (stereo not given) as the compound, how does the Change (Mus musculus [1]) read?
**A.** inactive

**Q.** For Oc1nnnn1Cc1ccc2ccccc2c1, which Change (Mus musculus [1]) is on record?
**A.** inactive

**Q.** For Cc1n[nH]c(O)c1Cc1ccc2ccccc2c1Br, which Change (Mus musculus [13]) is on record?
**A.** -20%

**Q.** For Cc1c(Cc2ccc3ccccc3c2)o[nH]c1=O, which Change (Mus musculus [1]) is on record?
**A.** inactive

**Q.** With Cc1n[nH]c(O)c1Cc1nc2ccccc2o1 as the compound, how does the Change (Mus musculus [14]) read?
**A.** inactive

**Q.** For CCCc1o[nH]c(=O)c1Cc1ccc2ccccc2c1, which Change (Mus musculus [10]) is on record?
**A.** inactive

**Q.** For COC(=O)C(=O)/C=C(\O)c1ccc2ccccc2c1, which Change (Mus musculus [5]) is on record?
**A.** -37%

**Q.** For Oc1[nH]nc(C(F)(F)F)c1Cc1ccc2c(Br)cccc2c1, which Change (Mus musculus [2]) is on record?
**A.** -22%

**Q.** For Oc1cc(CSc2ccc3ccccc3c2)no1, which Change (Mus musculus [1]) is on record?
**A.** inactive

**Q.** With Cc1c(O)nnn1Cc1ccc2ccccc2c1 as the compound, how does the Change (Mus musculus [1]) read?
**A.** inactive

**Q.** Which Change (Mus musculus [1]) does the source give for Oc1[nH]nc2c1CCc1ccccc1-2 here?
**A.** inactive

**Q.** For Oc1c(Cc2ccc3ccccc3c2)nnn1Cc1ccccc1, which Change (Mus musculus [1]) is on record?
**A.** inactive

**Q.** With O=C(O)c1cc(-c2ccc3ccccc3c2)[nH]n1 as the compound, how does the Change (Mus musculus [1]) read?
**A.** inactive

**Q.** With COCc1noc(O)c1Cc1ccc2ccccc2c1 as the compound, how does the Change (Mus musculus [1]) read?
**A.** inactive

**Q.** With Cc1c(Cc2ccc3ccccc3c2)n[nH]c1O as the compound, how does the Change (Mus musculus [10]) read?
**A.** inactive

**Q.** Which Change (Mus musculus [1]) does the source give for Oc1n[nH]c(O)c1Cc1ccc2ccccc2c1 here?
**A.** inactive

**Q.** For Cc1o[nH]c(=O)c1Cc1ccccc1, which Change (Mus musculus [1]) is on record?
**A.** inactive

**Q.** Which Change (Mus musculus [1]) does the source give for COC(=O)c1cc(-c2ccc3ccccc3c2)[nH]n1 here?
**A.** inactive

**Q.** For CC(C)c1n[nH]c(O)c1Cc1ccc2ccccc2c1, which Change (Mus musculus [5]) is on record?
**A.** -30.4%

**Q.** Which Change (Mus musculus [1]) does the source give for Cc1n[nH]c(O)c1Cc1ccccc1 here?
**A.** inactive

**Q.** Which Change (Mus musculus [10]) does the source give for Cc1n[nH]c(O)c1Cc1cccc2ccccc12 here?
**A.** inactive

**Q.** Which results are given for O=C(O)CCc1ccc2ccccc2c1?
**A.** logP ([3]; read-out: logP): 1.09; pKa [4]: 6.52; Change (Mus musculus [15]): inactive

**Q.** With Oc1[nH]nc(-c2ccccc2)c1Cc1ccc2ccccc2c1 as the compound, how does the Change (Mus musculus [1]) read?
**A.** inactive

**Q.** Which Change (Mus musculus [1]) does the source give for Oc1n[nH]nc1Cc1ccc2ccccc2c1 here?
**A.** inactive

**Q.** Which Change (Mus musculus [1]) does the source give for Oc1[nH]nc(C(F)(F)C(F)(F)F)c1Cc1ccc2ccccc2c1 here?
**A.** inactive

**Q.** Which Change (Mus musculus [16]) does the source give for Oc1[nH]nc(C(F)(F)F)c1Cc1ccc2ccccc2c1 here?
**A.** -16%

**Q.** For O=[N+]([O-])c1ccc(-c2n[nH]c(O)c2Cc2ccc3ccccc3c2)cc1, which Change (Mus musculus [1]) is on record?
**A.** inactive

**Q.** For Cc1n[nH]c(O)c1CSc1nc2ccccc2[nH]1, which Change (Mus musculus [6]) is on record?
**A.** inactive

**Q.** With Oc1onc(-c2ccccc2)c1Cc1ccc2ccccc2c1 as the compound, how does the Change (Mus musculus [1]) read?
**A.** inactive

**Q.** With Cn1nnc(O)c1Cc1ccc2ccccc2c1 as the compound, how does the logP ([3]; read-out: logP) read?
**A.** 2.12

**Q.** And the pKa [4]?
**A.** 9.11

**Q.** And the Change (Mus musculus [10])?
**A.** inactive

**Q.** With Oc1cc(C23CC4CC(CC(C4)C2)C3)n[nH]1 as the compound, how does the Change (Mus musculus [17]) read?
**A.** inactive

**Q.** For Oc1[nH]nc(C(F)(F)F)c1Cc1ccc2c(c1)OCO2, which Change (Mus musculus [2]) is on record?
**A.** -38%

**Q.** Which Change (Mus musculus [5]) does the source give for Oc1[nH]nc(C(F)(F)F)c1Cc1ccccc1 here?
**A.** -33%

**Q.** What about the Change (Mus musculus [13]) of the same compound?
**A.** -18%
